ChEMBL document CHEMBL4765368, “Structure guided design and synthesis of furyl thiazolidinedione derivatives as inhibitors of GLUT 1 and GLUT 4, and evaluation of their anti-leukemic potential” (Eur J Med Chem, 2020)
Calls of active or inactive are those of the source. No cut-off for these calls is given here.

Assays:
[1] = molecular target: Histone deacetylase 4 (Homo sapiens) (UniProt P56524); test: (§1) Inhibition of recombinant human N-terminal GST-tagged HDAC4 (627 to end residues) expressed in baculovirus infected Sf9 insect cells assessed as residual activity at 50 uM using Boc-Lys(trifluoroacetyl)-AMC as substrate preincubated for 60 mins followed by substrate addition and measured after 60 mins by fluorescence assay relative to control; conditions: time 120.0 min
Chain of Histone deacetylase 4 (Homo sapiens) (P56524 whole entry): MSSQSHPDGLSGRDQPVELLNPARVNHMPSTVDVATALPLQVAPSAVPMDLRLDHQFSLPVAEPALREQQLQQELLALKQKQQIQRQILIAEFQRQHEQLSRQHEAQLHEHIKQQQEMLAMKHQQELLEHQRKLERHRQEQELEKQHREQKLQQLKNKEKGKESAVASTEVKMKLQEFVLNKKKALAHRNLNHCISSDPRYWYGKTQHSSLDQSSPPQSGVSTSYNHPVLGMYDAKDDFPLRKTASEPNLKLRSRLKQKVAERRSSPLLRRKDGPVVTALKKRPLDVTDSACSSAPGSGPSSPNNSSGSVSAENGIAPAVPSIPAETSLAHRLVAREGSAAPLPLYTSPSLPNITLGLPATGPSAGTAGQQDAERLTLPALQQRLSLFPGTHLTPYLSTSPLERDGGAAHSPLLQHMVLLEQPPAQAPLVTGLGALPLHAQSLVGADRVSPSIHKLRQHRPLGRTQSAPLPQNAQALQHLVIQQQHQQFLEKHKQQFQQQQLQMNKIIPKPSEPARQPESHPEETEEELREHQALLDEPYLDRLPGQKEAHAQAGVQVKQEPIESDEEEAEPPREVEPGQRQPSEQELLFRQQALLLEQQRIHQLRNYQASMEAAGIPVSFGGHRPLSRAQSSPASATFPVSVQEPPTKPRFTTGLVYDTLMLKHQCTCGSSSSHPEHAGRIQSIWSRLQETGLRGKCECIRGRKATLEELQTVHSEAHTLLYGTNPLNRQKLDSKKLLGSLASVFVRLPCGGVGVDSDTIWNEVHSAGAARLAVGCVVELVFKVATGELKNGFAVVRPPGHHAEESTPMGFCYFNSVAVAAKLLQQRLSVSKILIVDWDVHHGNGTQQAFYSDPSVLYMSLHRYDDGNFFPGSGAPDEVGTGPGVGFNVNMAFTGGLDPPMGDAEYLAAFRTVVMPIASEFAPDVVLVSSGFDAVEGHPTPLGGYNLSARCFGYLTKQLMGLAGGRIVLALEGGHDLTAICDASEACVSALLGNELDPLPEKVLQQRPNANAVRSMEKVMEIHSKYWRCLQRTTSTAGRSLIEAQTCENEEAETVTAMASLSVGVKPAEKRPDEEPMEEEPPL

[2] = molecular target: T1, Solute carrier family 2, facilitated glucose transporter member 5 (Homo sapiens) (UniProt P22732); test: Inhibition of transport activity of human GLUT5 expressed in hexose transporter deficient VW4000 yeast cells assessed as reduction in transporter-mediated [14C]-fructose uptake into cells at 100 uM measured after 10 mins by scintillation counting method; format: cell-based
T1 sequence (whole entry): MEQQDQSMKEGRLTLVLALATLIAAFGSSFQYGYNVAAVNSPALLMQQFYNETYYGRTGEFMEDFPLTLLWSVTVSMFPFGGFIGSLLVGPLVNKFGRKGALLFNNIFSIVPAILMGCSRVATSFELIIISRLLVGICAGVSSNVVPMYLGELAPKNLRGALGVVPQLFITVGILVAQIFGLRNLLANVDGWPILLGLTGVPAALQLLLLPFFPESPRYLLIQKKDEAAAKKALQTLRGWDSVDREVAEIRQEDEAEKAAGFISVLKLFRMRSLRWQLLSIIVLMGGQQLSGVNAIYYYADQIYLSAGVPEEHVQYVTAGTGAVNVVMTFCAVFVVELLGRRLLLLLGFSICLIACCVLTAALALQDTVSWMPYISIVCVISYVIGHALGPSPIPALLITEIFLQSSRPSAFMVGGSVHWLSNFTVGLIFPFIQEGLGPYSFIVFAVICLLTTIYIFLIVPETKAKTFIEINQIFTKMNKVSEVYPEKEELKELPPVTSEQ
Outline: (§2)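 The hxt0 yeast strain expressing one human GLUT was grown at 30 °C and resuspended in PBS pH 7.4 at OD600 ~10. Uptake was started with 14C-glucose at 5 mM final (GLUT1, GLUT4) or 14C-fructose at 10 mM final (GLUT5). It was quenched after 10 min with ice-cold 0.1 M KPi/0.1 M LiCl pH 5.5, filtered and counted by scintillation. Compound at 100 μM with 1% DMSO; DMSO control and phloretin 200 μM (GLUT1/4) or MSNBA 100 μM (GLUT5) as references. Triplicates.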

[3] = molecular target: T2, Histone deacetylase 8 (Homo sapiens) (UniProt Q9BY41); test: as §1, with “His6/SUMO-tagged HDAC8” for “N-terminal GST-tagged HDAC4 (627 to end residues)”, “Escherichia coli (BL21) DE3 pLysS” for “baculovirus infected Sf9 insect cells”; conditions: time 120.0 min
T2 sequence (whole entry): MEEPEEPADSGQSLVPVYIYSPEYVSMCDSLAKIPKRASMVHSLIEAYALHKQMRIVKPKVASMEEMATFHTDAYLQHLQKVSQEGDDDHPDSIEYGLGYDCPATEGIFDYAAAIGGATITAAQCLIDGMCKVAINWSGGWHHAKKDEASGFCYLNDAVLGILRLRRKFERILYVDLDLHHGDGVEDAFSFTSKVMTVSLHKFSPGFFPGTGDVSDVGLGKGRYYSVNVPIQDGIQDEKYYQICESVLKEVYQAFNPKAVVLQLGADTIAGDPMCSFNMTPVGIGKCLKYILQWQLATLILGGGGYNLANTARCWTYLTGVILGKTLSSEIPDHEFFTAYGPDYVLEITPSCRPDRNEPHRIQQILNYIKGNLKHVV
Outline: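 20 μM Boc-Lys(trifluoroacetyl)-AMC was then added for 60 min at 30 °C, the reaction stopped with 1.7 μM SATFMK and developed with 0.4 mg/ml trypsin, and AMC fluorescence read at Ex 350/Em 450 nm. Triplicates; percent relative activity.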

[4] = test system: CCRF-CEM; test: Cytotoxicity against human CCRF-CEM cells assessed as reduction in cell viability measured after 48 hrs by Hoechst 33342/propidium iodide staining based imaging analysis; format: functional
Outline: (§3)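 Cells were seeded at 10,000 per well (HS-27 at 3,000) in 10% FBS RPMI (leukemic lines) or DMEM (MDA-MB-231, HS-27). Compound in DMSO (1% v/v final) at 0.5–100 µM for 48 h. Hoechst 33342 and PI were added 2 h before automated imaging; dead cells were co-stained. Quadruplicates. CC50 was taken by linear interpolation between the two concentrations nearest 50% death.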

[5] = test system: KCL-22; test: Cytotoxicity against human KCL-22 cells assessed as reduction in cell viability measured after 48 hrs by Hoechst 33342/propidium iodide staining based imaging analysis; format: functional; outline: as §3
[6] = test system: K562; test: Cytotoxicity against human K562 cells assessed as reduction in cell viability measured after 48 hrs by Hoechst 33342/propidium iodide staining based imaging analysis; format: functional; outline: as §3
[7] = molecular target: T3, Histone deacetylase 8 (Homo sapiens, UniProt Q9BY41); test: Inhibition of recombinant human His6/SUMO-tagged HDAC8 expressed in Escherichia coli (BL21) DE3 pLysS using Boc-Lys(trifluoroacetyl)-AMC as substrate preincubated for 60 mins followed by substrate addition and measured after 60 mins by fluorescence assay
T3 sequence (Q9BY41 whole entry): T2 sequence (whole entry)

[8] = molecular target: T4, Solute carrier family 2, facilitated glucose transporter member 1 (Homo sapiens, UniProt P11166); test: Inhibition of transport activity of human GLUT1 expressed in hexose transporter deficient VW4000fgy1 yeast cells assessed as reduction in transporter-mediated [14C]-hexose uptake into cells measured after 10 mins by scintillation counting method; format: cell-based
T4 sequence (P11166 whole entry): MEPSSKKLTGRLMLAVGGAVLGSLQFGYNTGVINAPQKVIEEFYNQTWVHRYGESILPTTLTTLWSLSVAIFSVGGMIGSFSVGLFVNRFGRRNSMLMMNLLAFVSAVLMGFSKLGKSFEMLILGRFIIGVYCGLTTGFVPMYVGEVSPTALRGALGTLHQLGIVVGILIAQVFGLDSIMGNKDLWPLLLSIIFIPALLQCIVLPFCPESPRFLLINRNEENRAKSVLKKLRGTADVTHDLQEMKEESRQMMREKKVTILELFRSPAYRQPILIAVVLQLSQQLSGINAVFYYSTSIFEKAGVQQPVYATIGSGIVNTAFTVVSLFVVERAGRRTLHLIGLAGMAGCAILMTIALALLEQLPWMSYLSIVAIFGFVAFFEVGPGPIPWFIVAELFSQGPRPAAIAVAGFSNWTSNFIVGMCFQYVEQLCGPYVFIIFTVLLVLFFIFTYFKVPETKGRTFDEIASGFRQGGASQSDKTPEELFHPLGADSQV
Outline: (§4)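 GLUT1 (VW4000fgy1) or GLUT4 (VW4000fgy1erg4) hxt0 yeast were grown on maltose and then glucose and resuspended in PBS pH 7.4 at OD600 ~10. Compound was used at 0.1–100 μM, final 1% DMSO. Uptake of 5 mM 14C-glucose over 10 min was stopped with ice-cold quench buffer, filtered and counted by scintillation. IC50 was taken from dose-response curves of three independent measurements.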

[9] = molecular target: T5, Solute carrier family 2, facilitated glucose transporter member 1 (Homo sapiens) (UniProt P11166); test: Inhibition of transport activity of human GLUT1 expressed in hexose transporter deficient VW4000fgy1 yeast cells assessed as reduction in transporter-mediated [14C]-hexose uptake into cells at 100 uM measured after 10 mins by scintillation counting method relative to control; format: cell-based; outline: as §2
T5 sequence (whole entry): T4 sequence (P11166 whole entry)

[10] = molecular target: T6, Solute carrier family 2, facilitated glucose transporter member 4 (Homo sapiens) (UniProt P14672); test: Inhibition of transport activity of human GLUT4 expressed in hexose transporter deficient […] erg4 yeast cells assessed as reduction in transporter-mediated [14C]-hexose uptake into cells at 100 uM measured after 10 mins by scintillation counting method relative to control; format: cell-based; outline: as §2
T6 sequence (whole entry): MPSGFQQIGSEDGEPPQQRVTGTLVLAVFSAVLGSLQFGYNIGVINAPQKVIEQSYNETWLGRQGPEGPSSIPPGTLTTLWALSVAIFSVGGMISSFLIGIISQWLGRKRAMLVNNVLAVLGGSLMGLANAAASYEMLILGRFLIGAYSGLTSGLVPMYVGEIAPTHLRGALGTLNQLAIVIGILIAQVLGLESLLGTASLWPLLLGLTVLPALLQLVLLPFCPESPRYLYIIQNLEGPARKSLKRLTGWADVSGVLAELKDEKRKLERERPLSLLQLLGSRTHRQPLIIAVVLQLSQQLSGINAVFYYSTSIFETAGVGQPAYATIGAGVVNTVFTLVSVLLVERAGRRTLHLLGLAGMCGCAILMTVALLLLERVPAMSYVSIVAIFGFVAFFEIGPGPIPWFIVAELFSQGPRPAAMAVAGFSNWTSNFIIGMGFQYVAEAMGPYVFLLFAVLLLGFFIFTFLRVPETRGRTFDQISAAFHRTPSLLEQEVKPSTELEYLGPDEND

[11] = molecular target: T7, Solute carrier family 2, facilitated glucose transporter member 4 (Homo sapiens, UniProt P14672); test: Inhibition of transport activity of human GLUT4 expressed in hexose transporter deficient W4000fgy1 erg4 yeast cells assessed as reduction in transporter-mediated [14C]-hexose uptake into cells measured after 10 mins by scintillation counting method; format: cell-based; outline: as §4
T7 sequence (P14672 whole entry): T6 sequence (whole entry)

Row | Compound | Activity [1] [%] | inhibition [2] | Activity [3] [%] | CC50 [4] [µM] | CC50 [5] [µM] | CC50 [6] [µM] | IC50 [7] [µM] | IC50 [8] [µM] | inhibition [9] [%] | inhibition [10] [%] | IC50 [11] [µM]
1 | O=C(CN1C(=O)S/C(=C/c2ccco2)C1=O)Nc1ccc(F)cc1F | > 50 | inactive | > 50 | – | – | – | – | – | – | – | –
2 | O=C(CN1C(=O)S/C(=C/c2ccco2)C1=O)Nc1cc(C(F)(F)F)ccc1Cl | > 50 | inactive | > 50 | – | – | – | – | – | – | – | –
3 | O=C(CN1C(=O)S/C(=C/c2ccco2)C1=O)Nc1ccc(Cl)cc1C(F)(F)F | > 50 | inactive | > 50 | 79.9 | > 100 | > 100 | – | – | – | – | –
4 | Cc1cc(NC(=O)CN2C(=O)S/C(=C/c3ccco3)C2=O)no1 | > 50 | inactive | > 50 | > 100 | > 100 | 98.6 | – | – | – | – | –
5 | O=C(CN1C(=O)S/C(=C/c2ccco2)C1=O)Nc1ccccn1 | > 50 | inactive | > 50 | – | – | – | – | – | – | – | –
6 | O=C(CN1C(=O)S/C(=C/c2ccco2)C1=O)Nc1nccs1 | > 50 | inactive | > 50 | – | – | – | – | – | – | – | –
7 | O=C(CN1C(=O)S/C(=C/c2ccco2)C1=O)Nc1cccc(F)c1 | > 50 | inactive | > 50 | – | – | – | – | – | – | – | –
8 | O=C(CN1C(=O)S/C(=C/c2ccco2)C1=O)Nc1ccc([N+](=O)[O-])cc1 | > 50 | inactive | 17 | – | – | – | 13 | – | – | – | –
9 | Cc1ccc(NC(=O)CN2C(=O)S/C(=C/c3ccco3)C2=O)cc1 | > 50 | inactive | > 50 | 102 | > 100 | > 100 | – | – | – | – | –
10 | O=C(CN1C(=O)S/C(=C/c2ccco2)C1=O)Nc1ccc(F)cc1 | > 50 | inactive | > 50 | – | – | – | – | – | – | – | –
11 | O=C(CN1C(=O)S/C(=C/c2ccco2)C1=O)Nc1cccc(C(F)(F)F)c1 | > 50 | inactive | > 50 | – | – | – | – | – | – | – | –
12 | O=C(CN1C(=O)S/C(=C/c2ccco2)C1=O)Nc1ccc(Br)c(Br)c1 | > 50 | – | > 50 | – | – | – | – | – | – | – | –
13 | Cc1c(NC(=O)CN2C(=O)S/C(=C/c3ccco3)C2=O)c(=O)n(-c2ccccc2)n1C | > 50 | inactive | > 50 | – | – | – | – | – | – | – | –
14 | Cc1ccc(NC(=O)CN2C(=O)S/C(=C/c3ccco3)C2=O)cc1Cl | > 50 | inactive | > 50 | – | – | – | – | – | – | – | –
15 | O=C(CN1C(=O)S/C(=C/c2ccco2)C1=O)Nc1ccc(Oc2ccccc2)cc1 | > 50 | inactive | > 50 | – | – | – | – | – | – | – | –
16 | O=C(CN1C(=O)S/C(=C/c2ccco2)C1=O)Nc1c(F)cc(Br)cc1F | > 50 | inactive | > 50 | – | – | – | – | – | – | – | –
17 | O=C(CN1C(=O)S/C(=C/c2ccco2)C1=O)Nc1ccccc1 | > 50 | inactive | > 50 | – | – | – | – | – | – | – | –
18 | O=C(CN1C(=O)S/C(=C/c2ccco2)C1=O)Nc1ccc(Br)cc1 | > 50 | inactive | > 50 | 81 | 98.2 | 94 | – | – | – | – | –
19 | COc1ccc(NC(=O)CN2C(=O)S/C(=C/c3ccco3)C2=O)cc1 | > 50 | inactive | > 50 | – | – | – | – | – | – | – | –
20 | O=C(CN1C(=O)S/C(=C/c2ccco2)C1=O)Nc1ccccc1F | > 50 | inactive | > 50 | – | – | – | – | – | – | – | –
21 | O=C(CN1C(=O)S/C(=C/c2ccco2)C1=O)Nc1ccc(Br)cc1F | > 50 | inactive | > 50 | – | – | – | – | – | – | – | –
22 | Cc1cccc2sc(NC(=O)CN3C(=O)S/C(=C/c4ccco4)C3=O)nc12 | > 50 | inactive | > 50 | 96.8 | 97 | 97.1 | – | 72 | > 50 | > 50 | 123
